{
  "source": "ChEMBL document CHEMBL1133551",
  "about": "“Non-depolarizing neuromuscular blocking activity of bisquaternary amino di- and tripeptide derivatives” (J Med Chem, 2000)",
  "key": {"Felis catus [1]": {"test_system": "Felis catus", "experiment": "Duration (90%) measured for NMB activity in anesthetized cats", "assay_type": "functional", "in_short": "(§1)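 Anesthetized, ventilated cats, tibialis anterior twitch evoked by sciatic nerve stimulation at 0.1 Hz; iv doses giving 80-95% block. Onset is injection to the first maximally depressed twitch. Duration is injection to 90% spontaneous recovery relative to predrug twitch.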"}, "Gallus gallus [2]": {"organism": "Gallus gallus", "experiment": "Dose causing 50% block of muscle twitch in isolated chick biventer cervicis muscle (Increase in baseline tension)", "conditions": "Muscle tissue, read-out: ED50 (the source's name)"}, "Felis catus [3]": {"test_system": "Felis catus", "experiment": "Inhibitory potency in anesthetized cats", "assay_type": "functional", "in_short": "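Cats of either sex (1.9-2.6 kg), anesthetized i.p. with α-chloralose 80 mg/kg plus pentobarbitone 5 mg/kg and ventilated with room air, 37 ± 1 °C. Sciatic nerve stimulated at 0.1 Hz (0.25-ms supramaximal pulses), tibialis anterior twitch recorded. Increasing doses given iv (jugular) at 30-60-min intervals.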"}, "Felis catus [4]": {"test_system": "Felis catus", "experiment": "Recovery time (25-75 %) measured for NMB activity in anesthetized cats", "assay_type": "functional, organism-based", "in_short": "as §1"}, "Felis catus [5]": {"test_system": "Felis catus", "experiment": "Onset time was measured for NMB activity in anesthetized cats", "assay_type": "functional", "in_short": "as §1"}, "Felis catus [6]": {"test_system": "Felis catus", "experiment": "Inhibition of stimulated vagus nerve-induced bradycardia in anesthetized cats", "assay_type": "functional", "in_short": "(§2)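 Anesthetized cats. Every 100 s the vagus nerve was stimulated for 10 s at 2-5 Hz to evoke bradycardia, and the cervical sympathetic nerve was stimulated to evoke nictitating membrane contraction. Near the end of experiments, logarithmically increasing iv doses were given at 100-s intervals. Doses giving 50% block were obtained by regression and interpolation.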"}, "Gallus gallus [7]": {"organism": "Gallus gallus", "experiment": "(§3) Dose causing 50% block of muscle twitch in isolated chick biventer cervicis muscle", "assay_type": "functional, Muscle tissue", "in_short": "(§4)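 Isolated chick biventer cervicis nerve-muscle preparation; bath fluid gassed with 5% CO2 in O2, pH 7.4. Motor nerves stimulated at 0.1 Hz with 0.2-ms rectangular pulses at supramaximal voltage to give indirect twitches. Concentration-twitch inhibition lines fitted by least squares, and the concentration producing 50% twitch block (µM) was read off.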"}, "Felis catus [8]": {"organism": "Felis catus", "experiment": "Inhibition of superior cervical nerve-induced contractions of the nictitating membrane", "assay_type": "functional", "in_short": "as §2"}, "Felis catus [9]": {"organism": "Felis catus", "experiment": "Inhibition of stimulated vagus nerve-induced bradycardia", "assay_type": "functional", "in_short": "as §2"}, "[10]": {"experiment": "as §3", "assay_type": "functional", "conditions": "Gallus gallus, Muscle tissue; read-out: ED50 (the source's name)", "in_short": "as §4"}, "Gallus gallus [11]": {"organism": "Gallus gallus", "experiment": "-logED50 value for chick biventer determined.", "assay_type": "functional", "in_short": "as §4"}, "Monkey [12]": {"test_system": "Monkey", "experiment": "Duration (90%) measured for NMB activity in anesthetized rhesus monkeys", "assay_type": "functional, Cercopithecidae", "in_short": "(§5)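 Anesthetized, ventilated Rhesus monkeys; iv dosing at 3 × the 90% blocking dose. Onset is injection to the first maximally depressed twitch. Duration is injection to 90% spontaneous recovery versus predrug twitch.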"}, "Monkey [13]": {"test_system": "Monkey", "experiment": "Onset time was measured for NMB activity in anesthetized rhesus monkeys", "assay_type": "functional, Cercopithecidae", "in_short": "as §5"}, "Felis catus [14]": {"test_system": "Felis catus", "experiment": "Inhibition of superior cervical nerve-induced contractions of the nictitating membrane in anesthetized cats; Pre- and post-block increases in twitch tension and short-lived muscle fasciculations 20-30 s after dosing", "assay_type": "functional, organism-based", "in_short": "as §2"}, "Monkey [15]": {"test_system": "Monkey", "experiment": "Inhibitory potency in anesthetized rhesus monkeys", "assay_type": "functional", "conditions": "Cercopithecidae, in Macaca mulatta"}, "Monkey [16]": {"test_system": "Monkey", "experiment": "Recovery time (25-75 %) measured for NMB activity in anesthetized rhesus monkeys", "assay_type": "functional, organism-based", "conditions": "Cercopithecidae", "in_short": "as §5"}, "[17]": {"experiment": "Dose causing 50% block of muscle twitch in isolated chick biventer cervicis muscle (Increase in baseline tension)", "conditions": "Gallus gallus, Muscle tissue; read-out: ED50 (the source's name)"}, "Felis catus [18]": {"test_system": "Felis catus", "experiment": "Inhibitory potency in anesthetized cats, and Onset time is reported", "assay_type": "functional", "in_short": "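Anesthetized cats (alpha-chloralose/pentobarbitone i.p., ventilated, 37 ± 1 °C). Tibialis anterior twitch evoked via sciatic nerve at 0.1 Hz, 0.25-ms supramaximal pulses. Increasing i.v. (jugular) doses at 30-60-min intervals. ED50 interpolated from log dose lines over 15-85% block. Onset, from injection to first maximally depressed twitch, measured at doses giving 80-95% block.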"}, "Felis catus [19]": {"test_system": "Felis catus", "experiment": "Inhibition of superior cervical nerve-induced contractions of the nictitating membrane in anesthetized cats", "assay_type": "functional", "in_short": "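Cats of either sex (1.9-2.6 kg), anesthetized with i.p. alpha-chloralose 80 mg/kg plus pentobarbitone 5 mg/kg, ventilated to keep arterial pH 7.3-7.4, 37 ± 1 °C. Nictitating membrane contractions evoked by cervical sympathetic nerve stimulation, recorded every 100 s. Logarithmically increasing doses injected into the jugular vein at 100-s intervals; 50%-blocking dose obtained by regression and interpolation.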"}},
  "data": [
    {"smiles": "COc1ccc(CC2c3cc(OC)c(OC)cc3CC[N+]2(C)CCC(=O)OCCCCCOC(=O)CC[N+]2(C)CCc3cc(OC)c(OC)cc3C2Cc2ccc(OC)c(OC)c2)cc1OC", "note": "(stereo unspecified)", "values": [
      {"measurement": "Duration", "setting": "Felis catus [1]", "value": 19.4, "unit": "min"},
      {"measurement": "EC50", "setting": "Gallus gallus [2]", "value": 410, "unit": "nM"},
      {"measurement": "ED50", "setting": "Felis catus [3]", "value": 0.1, "unit": "µmol/kg"},
      {"measurement": "Recovery", "setting": "Felis catus [4]", "value": 5.9, "unit": "min"},
      {"measurement": "Onset", "setting": "Felis catus [5]", "value": 5.8, "unit": "min"},
      {"measurement": "ED50", "setting": "Felis catus [6]", "value": 1.6, "unit": "µmol/kg"}
    ]},
    {"smiles": "O=C(C[N+]1(Cc2ccc([N+](=O)[O-])cc2)CCCCC1)NC(Cc1ccccc1)C(=O)NCC[N+]1(Cc2ccc([N+](=O)[O-])cc2)CCOCC1.[Br-].[Br-]", "note": "(stereo unspecified)", "values": [
      {"measurement": "ED50", "setting": "Gallus gallus [7]", "value": 19800, "unit": "nM"},
      {"measurement": "ED50", "setting": "Felis catus [8]", "value": "> 11.2", "unit": "µmol/kg"},
      {"measurement": "ED50", "setting": "Felis catus [9]", "value": 0.8, "unit": "µmol/kg"},
      {"measurement": "ED50", "setting": "Felis catus [3]", "value": 10.1, "unit": "µmol/kg"}
    ]},
    {"smiles": "C[N+]1(CCNC(=O)C(Cc2ccccc2)NC(=O)C[N+]2(C)CCCCC2)CCOCC1", "note": "(stereo unspecified)", "values": [
      {"measurement": "EC50", "setting": "[10]", "value": 407000, "unit": "nM"},
      {"measurement": "pCB50", "setting": "Gallus gallus [11]", "value": 3.39}
    ]},
    {"smiles": "C[N+](C)(C)CCOC(=O)CCC(=O)OCC[N+](C)(C)C", "note": "[SUXAMETHONIUM]", "values": [
      {"measurement": "Duration", "setting": "Felis catus [1]", "value": 5.7, "unit": "min"},
      {"measurement": "Duration", "setting": "Monkey [12]", "value": 9.7, "unit": "min"},
      {"measurement": "Onset", "setting": "Monkey [13]", "value": 1.5, "unit": "min"},
      {"measurement": "EC50", "setting": "Gallus gallus [2]", "value": 540, "unit": "nM"},
      {"measurement": "ED50", "setting": "Felis catus [3]", "value": 0.11, "unit": "µmol/kg"},
      {"measurement": "ED50", "setting": "Felis catus [14]", "value": "Pre- and post-block increases in twitch tension and short-lived muscle fasciculations 20-30 s after dosing"},
      {"measurement": "Recovery", "setting": "Felis catus [4]", "value": 1.9, "unit": "min"},
      {"measurement": "ED90", "setting": "Monkey [15]", "value": 5.04, "unit": "µmol/kg"},
      {"measurement": "Onset", "setting": "Felis catus [5]", "value": 1.7, "unit": "min"},
      {"measurement": "Recovery", "setting": "Monkey [16]", "value": 2.9, "unit": "min"}
    ]},
    {"smiles": "CC(=O)O[C@H]1C[C@@H]2CC[C@@H]3[C@H](CC[C@@]4(C)[C@H]3C[C@H]([N+]3(C)CCCCC3)[C@@H]4OC(C)=O)[C@@]2(C)C[C@@H]1[N+]1(C)CCCCC1", "note": "[PANCURONIUM]", "values": [
      {"measurement": "EC50", "setting": "[17]", "value": 200, "unit": "nM"},
      {"measurement": "ED50", "setting": "Felis catus [18]", "value": 0.03, "unit": "µmol/kg"},
      {"measurement": "Duration", "setting": "Felis catus [1]", "value": 11.7, "unit": "min"},
      {"measurement": "pCB50", "setting": "Gallus gallus [11]", "value": 6.7},
      {"measurement": "Recovery", "setting": "Felis catus [4]", "value": 4, "unit": "min"},
      {"measurement": "Onset", "setting": "Felis catus [5]", "value": 4.1, "unit": "min"},
      {"measurement": "ED50", "setting": "Felis catus [6]", "value": 0.07, "unit": "µmol/kg"}
    ]},
    {"smiles": "C[N+](C)(C)CC(=O)NCC(=O)NCC[N+]1(C)CCOCC1", "values": [
      {"measurement": "EC50", "setting": "Gallus gallus [7]; Gallus gallus, Muscle tissue, read-out: ED50 (the source's name)", "value": "> 390000", "unit": "nM"}
    ]},
    {"smiles": "C=CC[N+]1([C@H]2C[C@H]3[C@@H]4CC[C@H]5C[C@H](O)[C@@H](N6CCOCC6)C[C@]5(C)[C@H]4CC[C@]3(C)[C@H]2OC(C)=O)CCCC1", "note": "[ROCURONIUM]", "values": [
      {"measurement": "EC50", "setting": "[17]", "value": 760, "unit": "nM"},
      {"measurement": "ED50", "setting": "Felis catus [18]", "value": 0.25, "unit": "µmol/kg"},
      {"measurement": "Duration", "setting": "Felis catus [1]", "value": 8.3, "unit": "min"},
      {"measurement": "Duration", "setting": "Monkey [12]", "value": 13.6, "unit": "min"},
      {"measurement": "pCB50", "setting": "Gallus gallus [11]", "value": 6.12},
      {"measurement": "Onset", "setting": "Monkey [13]", "value": 3.1, "unit": "min"},
      {"measurement": "Recovery", "setting": "Felis catus [4]", "value": 2.9, "unit": "min"},
      {"measurement": "ED50", "setting": "Felis catus [19]", "value": 0.16, "unit": "µmol/kg"},
      {"measurement": "Onset", "setting": "Felis catus [5]", "value": 2, "unit": "min"},
      {"measurement": "ED50", "setting": "Felis catus [6]", "value": 2.17, "unit": "µmol/kg"},
      {"measurement": "Recovery", "setting": "Monkey [16]", "value": 5, "unit": "min"}
    ]}
  ]
}
